Active and inactive are the calls of the source. The calls are words filed in the database; no cut-off is given here.
Tests used:
L02 = test: Antiproliferative activity against human L-O2 cells assessed as reduction in cell viability incubated for 48 hrs by MTT assay; format: cell-based; details: L02, 48 h
Procedure, shortened: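 Cells seeded at 5 × 10³ per well, incubated overnight, then exposed to a range of compound concentrations for 48 h. MTT added for 4 h, medium replaced with DMSO, absorbance read at 570 nm. MCF-7, L-O2 grown in DMEM; MCF-10A, MCF-7/ADR in RPMI 1640. Three independent runs.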

Tubulin (Homo sapiens) = Tubulin (Homo sapiens) (UniProt P68371+Q9H4B7+P0DPH7+P68366+Q13509+Q71U36+P04350+Q3ZCM7+P07437+P68363+Q9BQE3+Q6PEY2+Q13885+Q9BVA1+Q9BUF5); test: Induction of microtubule depolymerization in human MCF7 cells at 10 uM measured every 5 mins for 60 mins by spectrophotometric method; format: cell-based
Procedure, shortened: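 Purified tubulin at 2 mg/mL in PEM buffer preincubated on ice with compound or DMSO. PEG added to a final 3 mg/mL, then polymerization followed at 37 °C by absorbance at 350 nm every 5 min for 60 min.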

MCF7 [1] = test: Cell cycle arrest in human MCF7 cells assessed as decrease in Cdc2 protein expression; format: functional, cell-based; details: dose 1-4 nM
Procedure, shortened: (§1)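 MCF-7 seeded 4 × 10⁵ per well for 24 h, then DMSO or compound at 1, 2, 4 nM for 24 h. Lysates protein-normalized to 3 mg/mL by BCA, resolved on 4–20% SDS-PAGE and immunoblotted. Bands quantified relative to β-actin (cell-cycle proteins) or GAPDH (apoptosis proteins); n = 3.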

MCF7 [2] = test: Induction of apoptosis in human MCF7 cells assessed as early apoptotic cells at 0.5 nM measured after 24 hrs by Annexin V-FITC and PI staining based flow cytometry assay (reference value: 0.90%); format: functional
MCF7 [3] = test: Induction of apoptosis in human MCF7 cells assessed as late apoptotic cells at 0.5 nM measured after 24 hrs by Annexin V-FITC and PI staining based flow cytometry assay (reference value: 2.06%); format: functional
MCF7 [4] = test: Induction of apoptosis in human MCF7 cells assessed as increase in Bax protein expression at 1 to 4 nM; format: functional, cell-based; details: dose 1-4 nM; procedure, shortened: as §1
MCF7 [5] = test: Induction of apoptosis in human MCF7 cells assessed as increase in cleaved Caspase-3 protein expression at 1 to 4 nM; format: functional, cell-based; details: dose 1-4 nM; procedure, shortened: as §1
MCF7 [6] = test: Induction of apoptosis in human MCF7 cells assessed as increase in PARP protein expression at 1 to 4 nM; format: functional, cell-based; details: dose 1-4 nM; procedure, shortened: as §1
MCF7 [7] = test: Induction of mitochondrial membrane potential loss in human MCF7 cells at 0.5 nM measured after 24 hrs by JC-1 staining based flow cytometry analysis (reference value: 3.01%); format: functional
MCF7 [8] = test: Inhibition of cell migration in human MCF7 cells at 2 nM incubated for 24 hrs in presence of DMBA by inverted fluorescence microscopic method (reference value: 11.51%); format: functional; design: scale not given: the % may be the effect or the level left
MCF7 [9] = test: Antitumor activity against human MCF7 cells xenografted in BALB/c nude mouse assessed as decrease in tumor weight at 1 mg/kg, iv administered every 2 days for 21 days and measured every 2 days; format: functional; design: scale not given: the % may be the effect or the level left; details: time 21 day
Procedure, shortened: (§2)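 MCF-7 cells (6 × 10⁶) injected subcutaneously into right flank of BALB/c nude mice; after 7 days animals randomized, eight per group. Dosing iv every 2 days for 21 days, vehicle 10% DMSO/5% Tween 80/85% saline. Tumor size and body weight recorded every 2 days; tumors excised and weighed at sacrifice.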

MCF7 [10] = test: Antitumor activity against human MCF7 cells xenografted in BALB/c nude mouse assessed as decrease in tumor weight at 0.5 mg/kg, iv administered every 2 days for 21 days and measured every 2 days; format: functional; design: scale not given: the % may be the effect or the level left; details: time 21 day; procedure, shortened: as §2
[11] = Toxicity in BALB/c nude mouse xenografted with human MCF7 cells assessed as effect on spleen at 0.5 to 1 mg/kg, iv administered every 2 days for 21 days by H and E staining based assay; format: organism-based; details: in vivo, 504 h, dose 0.5-1 mg/kg, time 21 day
Procedure, shortened: (§3)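 Nude mice given 6 × 10⁶ MCF-7 cells subcutaneously on right flank; after 7 days randomized, eight per group. iv dosing every 2 days at 0.5 or 1 mg/kg; vehicle 10% DMSO/5% Tween 80/85% saline; paclitaxel 10 mg/kg and CA-4 20 mg/kg references. Body weight every 2 days; killed after 21 days; organs fixed, paraffin-sectioned, H&E stained.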

MCF7 [12] = test: Induction of apoptosis in human MCF7 cells assessed as viable cells at 1 nM measured after 24 hrs by Annexin V-FITC and PI staining based flow cytometry assay (reference value: 96.8%); format: functional; details: read-out: Activity
MCF7 [13] = test: Induction of apoptosis in human MCF7 cells assessed as late apoptotic cells at 1 nM measured after 24 hrs by Annexin V-FITC and PI staining based flow cytometry assay (reference value: 2.06%); format: functional
MCF7 [14] = test: Induction of apoptosis in human MCF7 cells assessed as late apoptotic cells at 2 nM measured after 24 hrs by Annexin V-FITC and PI staining based flow cytometry assay (reference value: 2.06%); format: functional
MCF7 [15] = test: Induction of apoptosis in human MCF7 cells assessed as necrotic cells at 2 nM measured after 24 hrs by Annexin V-FITC and PI staining based flow cytometry assay (reference value: 0.28%); format: functional
MCF7 [16] = test: Induction of mitochondrial membrane potential loss in human MCF7 cells at 1 nM measured after 24 hrs by JC-1 staining based flow cytometry analysis (reference value: 3.01%); format: functional
MCF7 [17] = test: Antiproliferative activity against human MCF7 cells assessed as cell growth inhibition at 2 nM in presence of DMBA; format: functional, cell-based
MCF7 [18] = test: Induction of apoptosis in human MCF7 cells assessed as early apoptotic cells at 2 nM measured after 24 hrs in presence of DMBA by Annexin V-FITC and PI staining based flow cytometry assay (reference value: 1%); format: functional
MCF7 [19] = test: Induction of apoptosis in human MCF7 cells assessed as necrotic cells at 2 nM measured after 24 hrs in presence of DMBA by Annexin V-FITC and PI staining based flow cytometry assay (reference value: 0.9%); format: functional
MCF7 [20] = test: Induction of apoptosis in human MCF7 cells assessed as early apoptotic cells at 2 nM measured after 24 hrs by Annexin V-FITC and PI staining based flow cytometry assay (reference value: 1%); format: functional
[21] = Toxicity in BALB/c nude mouse xenografted with human MCF7 cells assessed as effect on heart at 0.5 to 1 mg/kg, iv administered every 2 days for 21 days by H and E staining based assay; format: organism-based; details: in vivo, 504 h, dose 0.5-1 mg/kg, time 21 day; procedure, shortened: as §3
[22] = Toxicity in BALB/c nude mouse xenografted with human MCF7 cells assessed as effect on kidney at 0.5 to 1 mg/kg, iv administered every 2 days for 21 days by H and E staining based assay; format: organism-based; details: in vivo, 504 h, dose 0.5-1 mg/kg, time 21 day; procedure, shortened: as §3
MCF7 [23] = test: Antitumor activity against human MCF7 cells xenografted in BALB/c nude mouse assessed as increase in apoptotic cells at 1 mg/kg, iv administered every 2 days for 21 days by TUNEL staining based assay; format: functional, organism-based; details: time 21.0 day
Procedure, shortened: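 Same subcutaneous MCF-7 nude-mouse xenografts dosed iv every 2 days for 21 days. Tumors then fixed, paraffin-embedded and sectioned. Apoptotic cells detected by TUNEL fluorescent staining with DNA counterstain; microvessel density measured by anti-CD31 immunohistochemistry.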

For Cc1nc(N(C)c2ccc3c(c2)cc(C)n3C)c2ccccc2n1, which IC50 (L02) is on record?
The IC50 was 4.6 nM.

What about the Activity (Tubulin (Homo sapiens)) of the same molecule?
The Activity was “Active”.

What about the Activity (MCF7 [1]) of the same molecule?
The Activity was “Dose-Dependent Effect”.

And the Activity (MCF7 [2])?
Its Activity is 1.28%.

What about the Activity (MCF7 [3]) of the same molecule?
Its Activity is 2.17%.

What about the Activity (MCF7 [4]) of the same molecule?
Its Activity is “Active”.

What about the Activity (MCF7 [5]) of the same molecule?
The Activity was “Active”.

And the Activity (MCF7 [6])?
The Activity was “Active”.

And the Activity (MCF7 [7])?
The Activity was 6.49%.

What about the Activity (MCF7 [8]) of the same molecule?
The Activity was 6.34%.

And the Activity (MCF7 [9])?
Its Activity is 81.1%.

And the Activity (MCF7 [10])?
Its Activity is 73.2%.

What about the Activity [11] of the same molecule?
The Activity was “Non-Toxic”.

And the viability at 0.001 µM (MCF7 [12])?
Its viability at 0.001 µM is 61.5%.

And the Activity (MCF7 [13])?
The Activity was 28.6%.

And the Activity (MCF7 [14])?
The Activity was 45.1%.

What about the Activity (MCF7 [15]) of the same molecule?
Its Activity is 4.51%.

What about the Activity (MCF7 [16]) of the same molecule?
Its Activity is 6.49%.

And the Activity (MCF7 [17])?
The Activity was “Active”.

What about the Activity (MCF7 [18]) of the same molecule?
Its Activity is 5%.

And the Activity (MCF7 [19])?
The Activity was 5.6%.

And the Activity (MCF7 [20])?
Its Activity is 6.9%.

And the Activity [21]?
The Activity was “Non-Toxic”.

What about the Activity [22] of the same molecule?
The Activity was “Non-Toxic”.

What about the Activity (MCF7 [23]) of the same molecule?
Its Activity is “Active”.

From ChEMBL document CHEMBL5030534, “Discovery of Novel Anti-Breast-Cancer Inhibitors by Synergistically Antagonizing Microtubule Polymerization and Aryl Hydrocarbon Receptor Expression” (J Med Chem, 2021)
